Laboratory results: ChEMBL document CHEMBL4145615, “Indolyl Azaspiroketal Mannich Bases Are Potent Antimycobacterial Agents with Selective Membrane Permeabilizing Effects and in Vivo Activity” (J Med Chem, 2018)
Converted amounts (≈) assume the structure as drawn.

Tests used:
[1] = tested on: Vero C1008; test: Cytotoxicity against African green monkey Vero E6 cells assessed as cell growth inhibition after 48 hrs by celltitre 96 aqueous one-based assay; details: Chlorocebus sabaeus, Vero C1008, 48 h
[2] = Selectivity index, ratio of IC50 for African green monkey Vero E6 cells to MIC50 for Mycobacterium bovis BCG ATCC 35734; assay type: toxicity, Vero C1008; details: read-out: Selectivity Index
[3] = Hemolytic activity against human RBC after 1 hr; assay type: ADME, cell-based, Erythrocyte; details: red blood cells (erythrocytes)
In short: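 Human red blood cells were exposed to the test compound at a range of concentrations in phosphate-buffered saline for 1 h at 37°C. Hemolysis was referenced to 2% Triton X-100, taken as 100% hemolysis. The value reported is the concentration that lyses 50% of RBCs.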

[4] = tested on: Mycobacterium tuberculosis; test: Bactericidal activity against Mycobacterium tuberculosis H37Rv ATCC 27294 assessed as 1000 fold reduction in CFU after 7 days; assay type: functional; details: H37Rv ATCC 27294, 168 h, read-out: MBC99.9
In short: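 BCG ran 5 days at 37°C, 110 rpm; H37Rv ran 7 days at 37°C, 80 rpm. CFU counted on 7H10 agar. MBC99.9 is the 1000-fold CFU reduction versus inoculum at time zero. Average of 2 or more determinations.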

[5] = tested on: Mycobacterium tuberculosis; test: Loebicidal activity against nutrient-starved nongrowing Mycobacterium tuberculosis H37Rv ATCC 27294 assessed as 1000 fold reduction in CFU after 7 days; assay type: functional
In short: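 Mtb H37Rv nutrient-starved, non-growing bacilli prepared from a roller-bottle culture. 1 mL at OD600 = 0.05 exposed to a range of concentrations for 7 days at 37°C, 80 rpm. CFU counted on 7H10 agar. LCC99.9 is the 1000-fold reduction versus drug-free inoculum at time zero.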

[6] = tested on: Mycobacterium tuberculosis; test: Antimycobacterial activity against Mycobacterium tuberculosis H37Rv ATCC 27294 after 7 days by broth dilution method; assay type: functional; details: H37Rv ATCC 27294, 168 h
[7] = tested on: Mycobacterium tuberculosis; test: Bactericidal activity against Mycobacterium tuberculosis H37Rv ATCC 27294 after 5 days; assay type: functional; details: H37Rv ATCC 27294, 120 h, read-out: MBC99.9
[8] = Half life in rat liver microsomes at 1 uM preincubated for 5 mins followed by NADPH addition measure up to 45 mins by LC-MS analysis; assay type: ADME, microsome; details: 0.75 h
In short: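 Male rat liver microsomes, incubated 45 min at 37°C. Half-life reported as mean ± SD.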

[9] = Cmax in CD1 mouse at 25 mg/kg, po administered as single dose by LC/MS-MS analysis; assay type: ADME, organism-based; design: dose 25 mg/kg, route oral; details: in vivo
In short: (§1)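 Uninfected CD-1 mice (n=2 per compound), single oral dose 25 mg/kg as a solution in 5% DMA/65% PEG300/30% D5W. Blood taken at 30 min, 1, 3, 5 h and plasma separated by centrifugation. Lungs taken at 5 h and homogenized in ~5 volumes PBS. Levels measured by LC/MS-MS after acetonitrile/methanol protein precipitation with verapamil internal standard. AUC and Cmax calculated from mean concentrations.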

[10] = tested on: Mus musculus; test: AUC in CD1 mouse at 25 mg/kg, po administered as single dose by LC/MS-MS analysis; assay type: ADME, organism-based; details: in vivo; in short: as §1
[11] = Plasma concentration in CD1 mouse at 25 mg/kg, po administered as single dose measured at 5 hrs post dose by LC/MS-MS analysis; assay type: ADME, organism-based; in short: as §1
[12] = tested on: Mus musculus; test: Toxicity in CD1 mouse at 25 mg/kg, po administered as single dose by LC/MS-MS analysis; assay type: organism-based; details: in vivo
In short: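 Uninfected CD-1 mice (n=2 per compound) received a single oral 25 mg/kg dose as a solution in 5% DMA/65% PEG300/30% D5W. Tail-bleed blood was taken at 30 min, 1, 3 and 5 h and spun to plasma. Lungs were taken at 5 h and homogenized in about 5 volumes of PBS. Samples were acetonitrile/methanol-precipitated with verapamil internal standard and quantified by LC-MS/MS against standard curves in drug-free CD1 plasma.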

[13] = tested on: Mus musculus; test: Acute toxicity in BALB/c mouse at 100 mg/kg administered via oral gavage for 3 days measured over 7 days; assay type: organism-based; details: in vivo, 168 h
In short: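 BALB/c mice, 3 per group, oral gavage at 100 mg/kg in 200 μL of equal volumes PEG400 and 5% glucose. Dosed on three consecutive days, then monitored 7 days. Euthanized by CO2 and examined for gross pathological changes.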

[14] = Drug uptake in lung of Mycobacterium tuberculosis H37Rv infected BALB/c mouse at 100 mg/kg administered 6 days per week for 4 weeks via oral gavage; assay type: ADME, organism-based; details: in vivo, read-out: Drug uptake
[15] = tested on: Lipid bilayer
[16] = Drug uptake in lungs of CD1 mouse at 25 mg/kg, po administered as single dose measured at 5 hrs post dose by LC/MS-MS analysis; assay type: ADME, organism-based; details: lung, read-out: Drug uptake; in short: as §1
[17] = Ratio of drug level in CD1 mouse lung to plasma at 25 mg/kg, po administered as single dose measured at 5 hrs post dose by LC/MS-MS analysis; assay type: ADME, organism-based
In short: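 Blood taken at 30 min, 1, 3, 5 h and plasma separated by centrifugation. Lungs taken at 5 h and homogenized in ~5 volumes PBS. Levels measured by LC/MS-MS after acetonitrile/methanol protein precipitation with verapamil internal standard. AUC and Cmax calculated from mean concentrations.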

| Compound | IC50 [1] [µM] | HC50 at 1 h [3] [µM] | further results |
| --- | --- | --- | --- |
| CCCCCCCCn1ccc2ccc(OCCCN3CCCCCC3)cc21 | 33 |  |  |
| CCCCCCCCn1cc(CNCC2CCC3(CCCC3)O2)c2ccc(OC)cc21 (configuration not stated) | 21 |  | selectivity ratio [2]: 12 |
| CCCCCCCCn1cc(CN2CCC3(CC2)OCCO3)c2ccc(C#N)cc21 | 59 | > 300 |  |
| CCCCCCCCn1cc(CN2CCC3(CC2)OCCCO3)c2ccc(OC(C)C)cc21 | 20 | 29 |  |
| CCCCCCCCn1cc(CN2CCC3(CC2)OCCCO3)c2ccc(OC)cc21 | 29 | 64 | MBC [4]: 3.2 µM (≈ 1.37 µg/mL); LCC99 [5]: 18 µM; MIC50 [6]: 0.44 µM (≈ 0.189 µg/mL); MIC90 [6]: 0.76 µM (≈ 0.326 µg/mL); MBC [7]: 3.2 µM (≈ 1.37 µg/mL); t1/2 [8]: 27.7 min; Cmax [9]: 64.8 ng/mL; AUC [10]: 282 ng·h/mL; concentration at 5 h [11]: 58.5 ng/mL; Activity [12]: Non-Toxic; Activity [13]: Non-Toxic; concentration [14]: 3000 nM; ΔTm [15]: 4 °C |
| CCCCCCCCn1cc(CNC2Cc3ccccc3C2)c2ccc(OC)cc21 | 24 |  | selectivity ratio [2]: 6 |
| CCCCCCCCn1cc(CNC2CCC3(CC2)OCCO3)c2ccc(OC)cc21 | 22 | 207 |  |
| COc1ccc2c(CN3CCCCC3)cn(CCCc3ccccc3)c2c1 | 43 |  |  |
| COc1ccc2c(CN3CCC4(CC3)OCCO4)cn(CCCc3ccccc3)c2c1 | 35 |  |  |
| CCCCCCCCn1ccc2cc(OCCCN3CCCCCC3)ccc21 | 34 |  | ΔTm [15]: 1 °C |
| CCCCCCCCn1cc(CN2CCC3(CC2)OC[C@@H](C)O3)c2ccc(OC)cc21 | 37 | 75 |  |
| CCCCCCCCn1cc(CN2CCC3(CC2)SCCCS3)c2ccc(OC)cc21 | 152 | > 300 | MIC50 [6]: 0.5 µM (≈ 0.23 µg/mL); MIC90 [6]: 0.78 µM (≈ 0.359 µg/mL) |
| CCCCCCCCn1cc(CN2CCC3(CC2)OCCO3)c2ccc(OCc3ccccc3)cc21 | 36 | > 300 |  |
| CCCCCCCCn1cc(CNCC2CC3CCC2C3)c2ccc(OC)cc21 (configuration not stated) | 10 | 19 |  |
| CCCCCCCCn1cc(CN2CCC3(C=Cc4ccccc43)CC2)c2ccc(OC)cc21 | 44 | > 300 | selectivity ratio [2]: 44 |
| CCCCCCCCn1cc(CN2CCC3(CC2)OC[C@H](C)O3)c2ccc(OC)cc21 | 34 | 51 |  |
| COc1ccc(CCCn2cc(CN3CCC4(CC3)OCCO4)c3ccc(OC)cc32)cc1 | 31 |  |  |
| CCCCCCCCn1cc(CN2CCC3(CC2)OCCCO3)c2ccc([N+](=O)[O-])cc21 | 28 | > 300 |  |
| COc1ccc2c(CN3CCC4(CC3)OCCCO4)cn(CCCCc3ccccc3)c2c1 | 21 | > 300 |  |
| CCCCCCCCn1cc(CN2CCCC3(CC2)OCCCS3)c2ccc(OC)cc21 (configuration not stated) | 34 | 132 |  |
| CCCCCCCCn1cc(CN2CCOC3(CCCOC3)C2)c2ccc(OC)cc21 (configuration not stated) | > 500 | > 300 | selectivity ratio [2]: > 278 |
| COc1ccc2c(CN3CCC4(CC3)OCCCO4)cn(CCCOc3ccc(C)cc3)c2c1 |  | > 300 |  |
| CCCCCCCCn1cc(CN2CCC3(CC2)OCCCS3)c2ccc(OC)cc21 | 39 | > 300 | MBC [4]: 3.2 µM (≈ 1.42 µg/mL); LCC99.9 [5]: <18 µM; MIC50 [6]: 0.5 µM (≈ 0.222 µg/mL); MIC90 [6]: 0.8 µM (≈ 0.356 µg/mL); MBC [7]: 3.2 µM (≈ 1.42 µg/mL); t1/2 [8]: 32.9 min; Cmax [9]: 60.6 ng/mL; AUC [10]: 224 ng·h/mL; concentration at 5 h [11]: 55.2 ng/mL; concentration at 5 h [16]: 1600 ng/g; Kp at 5 h [17]: 28.9; Activity [12]: Non-Toxic; ΔTm [15]: 4 °C |
| COc1ccc(OCCCn2cc(CN3CCC4(CC3)OCCCO4)c3ccc(OC)cc32)cc1 | 46 | > 300 |  |
| CCCCCCCCn1cc(CN2CCCCC2)c2ccc([N+](=O)[O-])cc21 | 23 |  |  |

| Compound | IC50 [1] [µM] | HC50 at 1 h [3] [µM] | further results |
| --- | --- | --- | --- |
| COc1ccc2c(CN3CCC4(CC3)OCCCO4)cn(CCCOCc3ccccc3)c2c1 | 54 |  |  |
| CCCCCCCCn1cc(CN2[C@H]3CCC[C@@H]2CCC3)c2ccc(OC)cc21 | 31 | 109 | selectivity ratio [2]: 8 |
| CCCCCCCCn1cc(CN2CCC3(CCc4ccccc43)CC2)c2ccc(OC)cc21 | 31 | > 300 | selectivity ratio [2]: 31 |
| COc1ccc2c(CN3CCC4(CC3)OCCCO4)cn(CCCOc3ccc(F)cc3)c2c1 |  | > 300 |  |
| CCCCCCCCn1cc(CN2CC(c3ccccc3)C2)c2ccc(OC)cc21 | 44 | > 300 |  |
| CCCCCCCCn1cc(CN2CCC3(CC2)OCCCO3)c2cccc([N+](=O)[O-])c21 | 49 | > 300 |  |
| CCCCCCCCn1cc(CN2CCC3(CC2)OCCCO3)c2ccc(C#N)cc21 | 22 | > 300 |  |
| COc1ccc2c(CN3CCC4(CC3)OCCCO4)cn(CCCOc3ccc(C)c(C)c3)c2c1 |  | > 300 |  |
| CCCCCCCCn1cc(CN2CCCC3(CC2)OCCS3)c2ccc(OC)cc21 (configuration not stated) | 35 | > 300 |  |
| CCCCCCCCn1cc(CN2CCC3(CC2)OCCCO3)c2ccc(OCc3ccccc3)cc21 | 27 | > 300 |  |
| CCCCCCCCn1cc(CNCC2CCC3CC3C2)c2ccc(OC)cc21 (configuration not stated) | 20 |  | selectivity ratio [2]: 13 |
| CCCCCCCCn1cc(CN2CCCCC2)c2ccc(C#N)cc21 | 22 |  |  |
| COc1ccc2c(CN3CCC4(CC3)OCCCO4)cn(CCCOc3ccccc3)c2c1 |  | > 300 |  |
| CCCCCCCCn1cc(CN2CCC3(CC2)OCCO3)c2ccc([N+](=O)[O-])cc21 | 62 | > 300 |  |
| CCCCCCCCn1cc(CN2CCC3(CCO3)CC2)c2ccc(OC)cc21 | 31 | 88 | selectivity ratio [2]: 16 |
| CCCCCCCCn1cc(CN2CCC3(CC2)OCCS3)c2ccc(OC)cc21 | 64 | > 300 | MIC50 [6]: 0.6 µM (≈ 0.258 µg/mL); MIC90 [6]: 0.95 µM (≈ 0.409 µg/mL); ΔTm [15]: 4 °C |
| CCCCCCCCn1cc(CN2CCC3(CC2)OCCCO3)c2ccc(OCCC)cc21 | 29 | 27 |  |
| CCCCCCCCn1cc(CNCC2CC3CC3C2)c2ccc(OC)cc21 (configuration not stated) | 10 | 33 |  |
| CCCCCCCCn1cc(CN2CCC3(CC2)OC(C)C(C)O3)c2ccc(OC)cc21 (configuration not stated) | 34 | 76 | selectivity ratio [2]: 49 |
| CCCCCCCCn1cc(CN2CCCCC2)c2ccc(OC(C)C)cc21 | 26 |  |  |
| CCCCCCCCn1cc(CN2CCC3(CC2)OCCO3)c2ccc(OCCC)cc21 | 29 | 31 |  |
| CCCCCCCCn1cc(CN2CCC3(CC2)OCCO3)c2ccc(OC(C)C)cc21 | 41 | 56 |  |
| CCCCCCCCn1cc(CN2CCC3(CCN(Cc4ccccc4)CC3)CC2)c2ccc(OC)cc21 | 14 | 69 |  |
| CCCCCCCCn1cc(CN2CCC3(CC2)SCCS3)c2ccc(OC)cc21 | > 200 | > 300 | selectivity ratio [2]: > 400; MIC50 [6]: 0.7 µM (≈ 0.313 µg/mL); MIC90 [6]: 1.1 µM (≈ 0.491 µg/mL); ΔTm [15]: 4 °C |
